Series [1] in a line: Cytotoxicity against African green monkey Vero cells assessed as reduction in cell viability incubated for 72 hrs by alamar blue staining based assay. The series is classed as toxicity. As to conditions: chlorocebus sabaeus. The procedure, abridged:
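Vero cells seeded at about 2 × 10^3 per well, 37 °C, 5% CO2. Compound added after 24 h and incubated 72 h. AlamarBlue (1:10 v/v) then added for 3 h in the dark, read at Ex/Em 560/590 nm. CC50 is the lowest concentration causing 50% loss of viability.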
For orientation: The colour change of resazurin is a common sign of viable cells or microbes.

Series [2] is described as follows: Tmax in ICR mouse at 5 mg/kg, po measured for 0.25 to 24 hrs by LC-MS/MS analysis. The class given is ADME, organism-based. As to conditions: in vivo, time 0.25-24 hrs. The procedure, abridged: (§1)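 Male ICR mice dosed orally with a solution of 5% DMSO, 4% ethanol, 5% Cremophor EL and 86% water. Blood collected at 15, 30 min, 1, 2, 4, 6, 8 and 24 h; plasma stored at -20 °C. Plasma levels measured by LC-MS/MS; parameters by non-compartmental analysis, with bioavailability relative to the 1 mg/kg iv dose.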

The subject of series [3] is Staphylococcus aureus. Kind of series: Antibacterial activity against Staphylococcus aureus ATCC25923 infected in ICR mouse assessed as reduction in bacterial burden in plasma at 25 mg/kg, ip by colony forming unit assay. The class given is functional, organism-based.
Series [4] in a line: Metabolic stability in mouse liver microsomes assessed as compound remaining preincubated for 5 mins followed by NADPH addition measured after 15 mins by LC/MS analysis. The class given is ADME, Microsome. As to conditions: time 20 min, read-out: Stability. The procedure, abridged: (§2)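 Liver microsomes (final protein 0.75 mg/mL) with compound in 100 mM phosphate buffer pH 7.4, preincubated 5 min at 37 °C. Reaction started with NADPH regeneration system, stopped at 5, 15, 30 and 45 min with acetonitrile containing internal standard. Percent remaining measured by LC/MS, with ketanserin as reference; variation given as RSD of area ratio.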
(In general: Liver microsomes are a subcellular fraction often used to study metabolism.)

Series [5] deals with Staphylococcus aureus. Kind of series: Antibacterial activity against Staphylococcus aureus ATCC25923 assessed as bacterial growth inhibition at 1 to 8 times MIC measured after 12 hrs by time kill curve assay relative to control. The class given is functional. The procedure, abridged: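 Time-kill: log-phase cultures diluted to about 10^6 CFU/mL in MHB with compound at 1×, 2×, 4× or 8× MIC (vancomycin at 2× MIC), shaken at 37 °C. Samples taken at 3, 6, 12 and 24 h, serially diluted and plated on LB agar. Colonies counted after 24 h at 37 °C; detection limit 10^3 CFU/mL.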

Series [6] in a line: Metabolic stability in human liver microsomes assessed as compound remaining preincubated for 5 mins followed by NADPH addition measured after 30 mins by LC/MS analysis. The series is classed as ADME, Microsome. The following applies: time 35 min, read-out: Stability. The procedure, abridged:
as §2

Series [7] is described as follows: Metabolic stability in rat liver microsomes assessed as compound remaining preincubated for 5 mins followed by NADPH addition measured after 5 mins by LC/MS analysis. The class given is ADME, Microsome. As to conditions: time 10 min, read-out: Stability. The procedure, abridged:
as §2

Series [8] can be described thus: Tmax in ICR mouse at 1 mg/kg, iv measured for 0.08 to 24 hrs by LC-MS/MS analysis. The series is classed as ADME, organism-based. The following applies: in vivo, time 0.08-24 hrs. The procedure, abridged: (§3)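 Male ICR mice, single intravenous dose formulated in 5% DMSO, 4% ethanol, 5% Cremophor EL, 86% water. Blood sampled at 5, 15, 30 min, 1, 2, 4, 8 and 24 h; plasma stored at -20 °C. Compound quantified by LC-MS/MS, with parameters from non-compartmental analysis.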

For a further series, the system named is Pseudomonas aeruginosa. Kind of series: Antibacterial activity against Pseudomonas aeruginosa 15690 assessed as bacterial growth inhibition incubated for 18 hrs by CLSI based broth microdilution method. The class given is functional. The procedure, abridged:
(§4)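 Broth microdilution to CLSI guidelines. Log-phase bacteria grown in Mueller Hinton broth, diluted, then exposed to 2-fold serial dilutions of compound (128 to 0.25 µg/mL or 2 to 0.004 µg/mL). Incubated aerobically 18 h at 37 °C. Growth read as OD600. MIC = lowest concentration giving ≥90% growth inhibition. Three independent assays.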

Series [9] in a line: Metabolic stability in rat liver microsomes assessed as half life preincubated for 5 mins followed by NADPH addition measured upto 45 mins by LC/MS analysis. The series is classed as ADME, Microsome. As to conditions: time < 50 min. The procedure, abridged: (§5)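 Liver microsomes at 0.75 mg/mL final protein, with test article and NADPH regeneration system (6 mM) in 100 mM phosphate buffer, pH 7.4. Preincubated 5 min at 37 °C, then started with NADPH. Quenched with acetonitrile containing internal standard at 5, 15, 30 and 45 min, centrifuged, and percent remaining measured by LC/MS. Ketanserin served as reference.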

A further series concerns Escherichia coli. Kind of series: Antibacterial activity against Escherichia coli 25922 assessed as bacterial growth inhibition incubated for 18 hrs by CLSI based broth microdilution method. The series is classed as functional. The procedure, abridged: (§6)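 CLSI broth microdilution. Log-phase bacteria in Mueller Hinton broth added to 2-fold serial dilutions spanning 128 to 0.25 or 2 to 0.004 µg/mL. Incubated aerobically for 18 h at 37 °C, then OD600 read. MIC is the lowest concentration giving ≥90% growth inhibition; three independent assays.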

Series [10] is described as follows: Clearance in ICR mouse at 1 mg/kg, iv measured for 0.08 to 24 hrs by LC-MS/MS analysis. The following applies: in vivo, time 0.08-24 hrs. The series is classed as ADME, organism-based. The procedure, abridged:
as §3

A short description of series [11]: Metabolic stability in mouse liver microsomes assessed as half life preincubated for 5 mins followed by NADPH addition measured upto 45 mins by LC/MS analysis. The series is classed as ADME, Microsome. The following applies: time < 50 min. The procedure, abridged:
as §5

The subject of a further series is Klebsiella pneumoniae. Kind of series: Antibacterial activity against Klebsiella pneumoniae 14578 assessed as bacterial growth inhibition incubated for 18 hrs by CLSI based broth microdilution method. The class given is functional. The procedure, abridged:
as §4

Series [12] can be described thus: Metabolic stability in rat liver microsomes assessed as compound remaining preincubated for 5 mins followed by NADPH addition measured after 30 mins by LC/MS analysis. The series is classed as ADME, Microsome. As to conditions: time 35 min, read-out: Stability. The procedure, abridged: as §2
Series [13] can be described thus: Metabolic stability in mouse liver microsomes assessed as compound remaining preincubated for 5 mins followed by NADPH addition measured after 30 mins by LC/MS analysis. The series is classed as ADME, Microsome. The following applies: time 35 min, read-out: Stability. The procedure, abridged:
as §2

Series [14] relates to Bacillus subtilis. Kind of series: Antibacterial activity against Bacillus subtilis BS01 assessed as bacterial growth inhibition incubated for 18 hrs by CLSI based broth microdilution method. The class given is functional. The procedure, abridged: as §6
Background: In broth dilution the organism is exposed to a series of concentrations in liquid medium.

The nature of series [15]: Cmax in ICR mouse at 5 mg/kg, po measured for 0.25 to 24 hrs by LC-MS/MS analysis. The class given is ADME, organism-based. Also on record: time upper 24 hrs, dose 5 mg/kg, time lower 0.25 hrs, route po. As to conditions: in vivo. The procedure, abridged: as §1
Series [16] deals with Bacillus subtilis. Kind of series: Antibacterial activity against Bacillus subtilis 618 assessed as bacterial growth inhibition incubated for 18 hrs by CLSI based broth microdilution method. The class given is functional. The procedure, abridged:
as §6

SMILES strings stand for the structures. ≈ marks a conversion by molar mass, not a printed value. Calls of active or inactive are those of the source. The rule behind the calls is not given here.

The results in this text go back to ChEMBL document CHEMBL5338714, “Design, synthesis and biological evaluation of biphenyl-benzamides as potent FtsZ inhibitors” (Eur J Med Chem, 2022).

Turning to `Cc1cc(Cl)ccc1-c1cccc(COc2ccc(F)c(C(N)=O)c2F)c1`, the 50% cytotoxic concentration (CC50) at 72 h in series [1] was above 20 µg/mL. Besides, the time of peak concentration (Tmax) in series [2] came out at 30 min; in series [8], 4.98 min. For the same compound, the outcome in the series on Staphylococcus aureus [3] was Active. Also, the remaining at 0.25 h in series [4] was found to be 11.9%. Further, the “inhibition (INH)” value in the series with Staphylococcus aureus [5] amounted to 100%. The remaining at 0.5 h in series [6] worked out at 83.4%; in series [12], 19.1%; in series [13], 1.74%. The remaining at 5 min in series [7] amounted to 73.7%. The MIC is above 128 µg/mL in the series on Pseudomonas aeruginosa; above 128 µg/mL in the series on Escherichia coli; above 128 µg/mL in the series on Klebsiella pneumoniae; 0.016 µg/mL (≈ 0.0413 µM) in the series on Bacillus subtilis [14]; 0.008 µg/mL (≈ 0.0206 µM) in the series on Bacillus subtilis [16]. Besides, the half-life was 13.6 min in [9] and 5.09 min in series [11]. In series [10], this compound displayed a CL of 94.713 mL/min/kg. For the same compound, the Cmax in series [15] turned out to be 429 ng/mL.

The term CC50 denotes the concentration that lowers cell viability or growth by half. As a reminder, the Tmax is the time at which the peak concentration occurs. The MIC is the least concentration at which growth counts as inhibited. Broadly, the half-life is how long it takes for the measured level to halve. A word on the Cmax: it is the peak of the concentration-time curve.
